Data taken from ChEMBL document CHEMBL1806419, “18β-Glycyrrhetinic acid derivatives induced mitochondrial-mediated apoptosis through reactive oxygen species-mediated p53 activation in NTUB1 cells” (Bioorg Med Chem, 2011).
Calls of active or inactive are those of the source. No cut-off for these calls is given here.

What was measured:
[1] = Cytotoxicity against human NTUB1 cells after 72 hrs by MTT assay; assay type: functional, cell-based; conditions: NTUB1, 72 h
Method in brief: (§1)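 Cells seeded 1800/well in 96-well plates, preincubated overnight at 37 °C, then exposed to graded concentrations for 72 h at 37 °C (NTUB1, PC3 in RPMI 1640; SV-HUC1 in F12; 10% FBS, 5% CO2). MTT (2 mg/mL) added 3 h, formazan dissolved in DMSO, absorbance 540 nm; viability as percent of control; IC50 by median-effect analysis, mean ± SD.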

[2] = Induction of apoptosis in human NTUB1 cells assessed as increase in JC-1 probe monomers at 10 uM after 24 hrs by flow cytometric analysis; assay type: functional
Method in brief: (§2)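 NTUB1 bladder carcinoma cells (3 × 10^5) in RPMI 1640 with 10% FBS at 37 °C, 5% CO2, exposed to test agent (10, 25 or 50 µM) with 10 µM CCCP as positive control. Stained 30 min with 1 µM JC-1 in medium, washed, trypsinised, resuspended in PBS/2% BSA. Flow cytometry read green monomer and red aggregate fluorescence; the aggregate/monomer ratio represents membrane potential.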

[3] = Induction of apoptosis in human NTUB1 cells assessed as decrease in JC-1 aggregation at 10 uM after 24 hrs by flow cytometric analysis; assay type: functional; design: scale not given: the % may be the effect or the level left; method in brief: as §2
[4] = Decrease in ROS generation in human NTUB1 cells at 1 mM after 24 hrs by H2DCFDA staining based flow cytometeric analysis relative to control; assay type: functional; design: scale not given: the % may be the effect or the level left
Method in brief: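 NTUB1 cells (3×10^5 per 6 cm dish) treated 24 h (20 µM cisplatin and 1 mM NAC controls; medium-only control); 10 µM H2DCFDA added 30 min before harvest; trypsinized, PBS-washed, DCF green fluorescence (525 nm band pass, region M1) measured immediately by flow cytometry; percent change vs control; mean ± SD, n = 3.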

[5] = Cell cycle arrest in human NTUB1 cells assessed as accumulation at subG1 phase at 1mM after 24 hrs by propidium iodide staining based flow cytometric analysis (reference value: 6.68%); assay type: functional
Method in brief: (§3)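 8×10^5 NTUB1 cells plated, treated 24 h (alongside 10 µM cisplatin, 1 mM NAC, 50 µM H2O2 controls); harvested by trypsinization, fixed overnight in ice-cold MeOH at −20 °C, stained with 50 µg/mL propidium iodide plus 50 µg/mL RNase A in PBS 30 min at room temperature; cell-cycle phase fractions and sub-G1 (apoptotic) DNA content by FACScan flow cytometry; three independent experiments.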

[6] = Cell cycle arrest in human NTUB1 cells assessed as accumulation at G1 phase at 1 mM after 24 hrs by propidium iodide staining based flow cytometric analysis (reference value: 50.64%); assay type: functional; method in brief: as §3
[7] = Cell cycle arrest in human NTUB1 cells assessed as accumulation at S phase at 1 mM after 24 hrs by propidium iodide staining based flow cytometric analysis (reference value: 20.37%); assay type: functional; method in brief: as §3
[8] = Cell cycle arrest in human NTUB1 cells assessed as accumulation at G2/M phase at 1 mM after 24 hrs by propidium iodide staining based flow cytometric analysis (reference value: 20.37%); assay type: functional; method in brief: as §3
[9] = Cytotoxicity against human NTUB1 cells assessed as cell viability at 50 uM after 72 hrs by MTT assay relative to control; assay type: functional; conditions: NTUB1, 72 h, read-out: Activity; method in brief: as §1
[10] = Cytotoxicity against human NTUB1 cells assessed as cell viability at 30 uM after 72 hrs by MTT assay relative to control; assay type: functional; conditions: NTUB1, 72 h, read-out: Activity; method in brief: as §1
[11] = Cytotoxicity against human NTUB1 cells assessed as cell viability at 5 uM after 72 hrs by MTT assay relative to control; assay type: functional; conditions: NTUB1, 72 h, read-out: Activity; method in brief: as §1
[12] = Cytotoxicity against human NTUB1 cells assessed as cell viability at 10 uM after 72 hrs by MTT assay relative to control; assay type: functional; conditions: NTUB1, 72 h, read-out: Activity; method in brief: as §1
[13] = Cytotoxicity against human NTUB1 cells assessed as cell viability at 3 uM after 72 hrs by MTT assay relative to control; assay type: functional; conditions: NTUB1, 72 h, read-out: Activity; method in brief: as §1
[14] = Cytotoxicity against human NTUB1 cells assessed as cytotoxic inhibition at 1 uM after 72 hrs by MTT assay relative to control; conditions: NTUB1, 72 h
[15] = Cytotoxicity against immortalized human SV-HUC1 cells after 72 hrs by MTT assay; assay type: cell-based; conditions: sv-huc1, 72 h; method in brief: as §1
[16] = test system: PC-3; assay: Cytotoxicity against human PC3 cells after 72 hrs by MTT assay; assay type: functional, cell-based; method in brief: as §1

| Structure (SMILES) | IC50 [1] [µM] | other results |
| --- | --- | --- |
| C=C(C)[C@@H]1CC[C@]2(C)[C@H](C(=O)C=C3[C@@H]4C[C@@](C)(C(=O)OC)CC[C@]4(C)CC[C@]32C)[C@@]1(C)CCC(=O)O | 20.7 |  |
| CC1(C)OC(=O)CC[C@]2(C)[C@H]3C(=O)C=C4[C@@H]5C[C@@](C)(C(=O)OCc6ccccc6)CC[C@]5(C)CC[C@@]4(C)[C@]3(C)CC[C@@H]12 | 57.6 |  |
| N#CC(C#N)=NNc1cccc(Cl)c1 [CARBONYL CYANIDE M-CHLOROPHENYLHYDRAZONE] |  | Activity [2]: 52.06%; Activity [3]: 48.42% |
| CC(=O)N[C@@H](CS)C(=O)O [ACETYLCYSTEINE] |  | Activity [4]: 26.1%; Activity [5]: 2.66%; Activity [6]: 44.4%; Activity [7]: 29.2%; Activity [8]: 20.2% |
| C=C(C)[C@@H]1CC[C@]2(C)[C@H](C(=O)C=C3[C@@H]4C[C@@](C)(C(=O)OCc5ccccc5)CC[C@]4(C)CC[C@]32C)[C@@]1(C)CCC(=O)O | 2.34 |  |
| CC1(C)C(=O)CC[C@]2(C)[C@H]3C(=O)C=C4[C@@H]5C[C@@](C)(C(=O)O)CC[C@]5(C)CC[C@@]4(C)[C@]3(C)CC[C@@H]12 | 18.6 |  |
| CC1(C)C(=O)CC[C@]2(C)[C@H]3C(=O)C=C4[C@@H]5C[C@@](C)(C(=O)OCc6ccccc6)CC[C@]5(C)CC[C@@]4(C)[C@]3(C)CC[C@@H]12 | 20.2 |  |
| C=C(C)[C@@H]1CC[C@]2(C)[C@H](C(=O)C=C3[C@@H]4C[C@@](C)(C(=O)NC(C)C)CC[C@]4(C)CC[C@]32C)[C@@]1(C)CCC(=O)OC | 13.1 | viability at 50 µM [9]: 71%; viability at 30 µM [10]: 67%; viability at 5 µM [11]: 24%; viability at 10 µM [12]: 27%; viability at 3 µM [13]: 25%; cytotoxic inhibition at 1 µM [14]: 40% |
| C=C(C)[C@@H]1CC[C@]2(C)[C@H](C(=O)C=C3[C@@H]4C[C@@](C)(C(=O)NC(C)C)CC[C@]4(C)CC[C@]32C)[C@@]1(C)CCC(=O)OCC | 19.4 | Activity [15]: Non-toxic; Activity [16]: Active |
| CC1(C)[C@@H](O)CC[C@]2(C)[C@H]3C(=O)C=C4[C@@H]5C[C@@](C)(C(=O)O)CC[C@]5(C)CC[C@@]4(C)[C@]3(C)CC[C@@H]12 [ENOXOLONE] | 27.3 |  |
| C=C(C)[C@@H]1CC[C@]2(C)[C@H](C(=O)C=C3[C@@H]4C[C@@](C)(C(=O)OCc5ccccc5)CC[C@]4(C)CC[C@]32C)[C@@]1(C)CCC(=O)NC(C)C | 30.1 |  |
| C=C(C)[C@@H]1CC[C@]2(C)[C@H](C(=O)C=C3[C@@H]4C[C@@](C)(C(=O)OCc5ccccc5)CC[C@]4(C)CC[C@]32C)[C@@]1(C)CCC(=O)OC(C)C | 18.2 |  |
| C=C(C)[C@@H]1CC[C@]2(C)[C@H](C(=O)C=C3[C@@H]4C[C@@](C)(C(=O)OC)CC[C@]4(C)CC[C@]32C)[C@@]1(C)CCC(=O)NC(C)C | 31.4 |  |
| C=C(C)[C@@H]1CC[C@]2(C)[C@H](C(=O)C=C3[C@@H]4C[C@@](C)(C(=O)OCc5ccccc5)CC[C@]4(C)CC[C@]32C)[C@@]1(C)CCC(=O)OC | 9.41 | viability at 50 µM [9]: 68%; viability at 30 µM [10]: 66%; viability at 5 µM [11]: 20%; viability at 10 µM [12]: 50%; viability at 3 µM [13]: 22%; cytotoxic inhibition at 1 µM [14]: 32% |
| COC(=O)[C@@]1(C)CC[C@]2(C)CC[C@]3(C)C(=CC(=O)[C@@H]4[C@@]5(C)CCC(=O)OC(C)(C)[C@@H]5CC[C@]43C)[C@@H]2C1 | 24.3 |  |
| CC1(C)OC(=O)CC[C@]2(C)[C@H]3C(=O)C=C4[C@@H]5C[C@@](C)(C(=O)O)CC[C@]5(C)CC[C@@]4(C)[C@]3(C)CC[C@@H]12 | 73.5 |  |
| CC(C)NC(=O)[C@@]1(C)CC[C@]2(C)CC[C@]3(C)C(=CC(=O)[C@@H]4[C@@]5(C)CCC(=O)OC(C)(C)[C@@H]5CC[C@]43C)[C@@H]2C1 | 25.7 |  |
| CC1(C)OC(=O)CC[C@]2(C)[C@H]3C(=O)C=C4[C@@H]5C[C@@](C)(C(=O)Nc6ccccc6)CC[C@]5(C)CC[C@@]4(C)[C@]3(C)CC[C@@H]12 | 16 |  |
| C=C(C)[C@@H]1CC[C@]2(C)[C@H](C(=O)C=C3[C@@H]4C[C@@](C)(C(=O)OCc5ccccc5)CC[C@]4(C)CC[C@]32C)[C@@]1(C)CCC(=O)OCC | 27.8 |  |
| C=C(C)[C@@H]1CC[C@]2(C)[C@H](C(=O)C=C3[C@@H]4C[C@@](C)(C(=O)NC(C)C)CC[C@]4(C)CC[C@]32C)[C@@]1(C)CCC(=O)O | 17.5 |  |
| C=C(C)[C@@H]1CC[C@]2(C)[C@H](C(=O)C=C3[C@@H]4C[C@@](C)(C(=O)NC(C)C)CC[C@]4(C)CC[C@]32C)[C@@]1(C)CCC(=O)NCCC | > 50 |  |
| COC(=O)[C@@]1(C)CC[C@]2(C)CC[C@]3(C)C(=CC(=O)[C@@H]4[C@@]5(C)CCC(=O)C(C)(C)[C@@H]5CC[C@]43C)[C@@H]2C1 | 56.5 |  |
| C=C(C)[C@@H]1CC[C@]2(C)[C@H](C(=O)C=C3[C@@H]4C[C@@](C)(C(=O)Nc5ccccc5)CC[C@]4(C)CC[C@]32C)[C@@]1(C)CCC(=O)O | 3.31 |  |
| C=C(C)[C@@H]1CC[C@]2(C)[C@H](C(=O)C=C3[C@@H]4C[C@@](C)(C(=O)OCc5ccccc5)CC[C@]4(C)CC[C@]32C)[C@@]1(C)CCC(=O)NCC | 42.7 |  |
| C=C(C)[C@@H]1CC[C@]2(C)[C@H](C(=O)C=C3[C@@H]4C[C@@](C)(C(=O)NC(C)C)CC[C@]4(C)CC[C@]32C)[C@@]1(C)CCC(=O)NCC | 12.8 | Activity [15]: Non-toxic; Activity [16]: Active |
| C=C(C)[C@@H]1CC[C@]2(C)[C@H](C(=O)C=C3[C@@H]4C[C@@](C)(C(=O)NC(C)C)CC[C@]4(C)CC[C@]32C)[C@@]1(C)CCC(=O)OC(C)C | 29.2 |  |
| C=C(C)[C@@H]1CC[C@]2(C)[C@H](C(=O)C=C3[C@@H]4C[C@@](C)(C(=O)OCc5ccccc5)CC[C@]4(C)CC[C@]32C)[C@@]1(C)CCC(=O)NCCC | 49.4 |  |
| C=C(C)[C@@H]1CC[C@]2(C)[C@H](C(=O)C=C3[C@@H]4C[C@@](C)(C(=O)OC)CC[C@]4(C)CC[C@]32C)[C@@]1(C)CCC(=O)OC(C)C | 25.3 |  |
